Data reported in PubChem BioAssay AID720717 (ICCB-Longwood Screening Facility, Harvard Medical School, 2013).
The campaign covered roughly 51,000 compounds. About 150 (0.29%) were called active.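 Rule for the calls: active = both repeat wells score below -2 in polarization z-score versus plate sample wells, excluding overly bright wells; inactive = the rest.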 Many of the other results were omitted from the sample, so actives are more common in it than they were.

What follows are molecules tested on LANA (ORF73) N-terminal peptide binding to nucleosomes, Human herpesvirus 8 (assay: LANA N-terminal peptide–nucleosome interaction blockers – biochemical, fluorescence polarization, FITC-LANA1-23, chicken nucleosomes, primary screen (AID 720717)). Conditions: FITC-LANA1-23 / chicken nucleosome fluorescence polarization; stronger effect = lower value.
In short: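 Material: Purified chicken nucleosomes with FITC-labelled LANA N-terminal peptide (1-23) | Reagent: 50 nM FITC-LANA1-23 probe | Medium: TEN-BT buffer, pH 7.5 | Times: 10–45 min incubation at room temperature | Detection: Fluorescence polarization | Replication: Duplicates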

SMILES	z-score
CC1(C)CC(Nc2nc(Cl)c(C#N)c(Cl)c2Cl)CC(C)(C)N1	-1.52 (inactive)
O=C(c1ccccc1)c1cc(Cl)ccc1NC(=O)C(F)(F)F	-0.891 (inactive)
Cc1cccc(NC(=O)OC2CN3CCC2CC3)c1 (stereo not given)	-0.799 (inactive)
CCOC(=O)c1sc2nc3c(cc2c1N)CN(C)CC3	0.365 (inactive)
CN1CCc2c(c(S)[nH]c(=S)c2C#N)C1	-3.73 (active)
